Laboratory results as given in ChEMBL document CHEMBL4732057, “Design, synthesis and biological evaluation of second-generation benzoylpiperidine derivatives as reversible monoacylglycerol lipase (MAGL) inhibitors” (Eur J Med Chem, 2021).
pIC50: −log10 of the molar value. Activity calls are given as the source filed them. The calls are words filed in the database; no cut-off is given here.

What was measured:
[1] = target: T1, Fatty-acid amide hydrolase 1 (Mus musculus) (UniProt O08914); experiment: Inhibition of FAAH in mouse brain membrane up to 30 uM preincubated for 25 mins followed by TAMRA-FP labeling addition and measured after 5 mins by competitive ABPP based analysis; type: cell membranes; details: dose microM <=30, time 30.0 min
T1 sequence (whole entry): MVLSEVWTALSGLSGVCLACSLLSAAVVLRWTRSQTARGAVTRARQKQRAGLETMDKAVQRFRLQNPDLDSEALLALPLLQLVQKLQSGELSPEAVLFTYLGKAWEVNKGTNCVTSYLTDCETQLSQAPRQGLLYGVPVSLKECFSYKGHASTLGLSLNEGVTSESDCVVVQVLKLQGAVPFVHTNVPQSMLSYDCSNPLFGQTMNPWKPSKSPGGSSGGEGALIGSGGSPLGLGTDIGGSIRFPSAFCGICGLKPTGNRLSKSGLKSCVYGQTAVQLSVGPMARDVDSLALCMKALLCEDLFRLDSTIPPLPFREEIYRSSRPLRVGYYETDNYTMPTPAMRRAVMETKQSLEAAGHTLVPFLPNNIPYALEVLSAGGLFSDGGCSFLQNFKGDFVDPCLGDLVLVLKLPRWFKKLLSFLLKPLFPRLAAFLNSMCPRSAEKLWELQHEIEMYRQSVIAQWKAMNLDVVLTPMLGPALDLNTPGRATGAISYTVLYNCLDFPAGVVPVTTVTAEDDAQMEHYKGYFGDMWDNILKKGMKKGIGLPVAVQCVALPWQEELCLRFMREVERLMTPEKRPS
Method in brief: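 Mouse brain membranes, 4 mg/mL in PBS, preincubated 25 min at 25 °C with compound at 10 µM or a range of concentrations. Labelled 5 min with TAMRA-FP at 125 nM final. Proteins resolved on 11% SDS-PAGE and scanned for fluorescence.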

[2] = target: T2, Lysophosphatidylserine lipase ABHD12 (Homo sapiens, UniProt Q8N2K0); experiment: Inhibition of human ABHD12 expressed in HEK293 cells using [3H]2-OG as substrate preincubated for 30 mins followed by substrate addition and measured after 5 mins by liquid scintillation spectroscopy; type: cell-based
T2 sequence (Q8N2K0 whole entry): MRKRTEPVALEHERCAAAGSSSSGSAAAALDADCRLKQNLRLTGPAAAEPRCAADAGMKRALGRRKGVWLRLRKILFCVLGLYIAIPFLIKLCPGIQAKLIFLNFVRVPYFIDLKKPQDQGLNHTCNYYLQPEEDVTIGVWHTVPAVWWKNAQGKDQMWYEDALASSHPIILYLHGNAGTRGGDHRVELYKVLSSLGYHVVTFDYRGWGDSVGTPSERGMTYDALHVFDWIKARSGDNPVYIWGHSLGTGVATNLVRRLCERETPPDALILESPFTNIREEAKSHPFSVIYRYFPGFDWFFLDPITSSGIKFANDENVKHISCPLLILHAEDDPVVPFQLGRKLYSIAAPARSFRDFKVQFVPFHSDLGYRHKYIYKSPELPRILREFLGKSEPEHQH
Method in brief: (§1)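 Homogenate (40 µg) of HEK293 cells stably transfected with human ABHD6 or ABHD12, preincubated with compound 30 min at 37 °C in […], 0.1% BSA, pH 7.6. 2-OG 10 µM added for 5 min at 37 °C. Stopped with CHCl3:MeOH; aqueous tritium counted; blanks and nontransfected HEK293 hydrolysis subtracted. Screening at 10 µM.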

[3] = target: T3, Monoacylglycerol lipase ABHD6 (Homo sapiens, UniProt Q9BV23); experiment: Inhibition of human ABHD6 expressed in HEK293 cells using [3H]2-OG as substrate preincubated for 30 mins followed by substrate addition and measured after 5 mins by liquid scintillation spectroscopy; type: cell-based; method in brief: as §1
T3 sequence (Q9BV23 whole entry): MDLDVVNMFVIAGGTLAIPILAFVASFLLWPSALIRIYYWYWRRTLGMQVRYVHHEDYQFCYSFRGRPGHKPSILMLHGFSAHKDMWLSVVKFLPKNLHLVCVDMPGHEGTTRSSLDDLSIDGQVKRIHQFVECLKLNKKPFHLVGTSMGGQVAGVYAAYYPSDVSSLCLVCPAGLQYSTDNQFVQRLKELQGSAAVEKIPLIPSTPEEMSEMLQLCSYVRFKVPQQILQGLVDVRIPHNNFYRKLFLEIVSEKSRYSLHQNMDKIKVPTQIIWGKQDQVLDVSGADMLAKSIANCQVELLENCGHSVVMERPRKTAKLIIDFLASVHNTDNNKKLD

[4] = Antiproliferative activity against human PDAC-3 cells assessed as inhibition of cell growth incubated for 72 hrs by SRB assay; type: functional, cell-based; details: PDAC-3, 72 h
Method in brief: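 Primary patient-derived PDAC-3 cells, cultured under 20 passages in RPMI-1640 with 10% NBCS. Compounds dissolved in DMSO and tested at 8 concentrations, 156.25 to 20 000 nM. Growth read by sulforhodamine-B assay.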

[5] = target: T4, Lysophosphatidylserine lipase ABHD12 (Homo sapiens) (UniProt Q8N2K0); experiment: Inhibition of human ABHD12 expressed in HEK293 cells using [3H]2-OG as substrate at 10 uM preincubated for 30 mins followed by substrate addition and measured after 5 mins by liquid scintillation spectroscopy; type: cell-based; details: time 35.0 min; method in brief: as §1
T4 sequence (whole entry): T2 sequence (Q8N2K0 whole entry)

[6] = Cytotoxicity against cancer-derived human organoids in HGSOC patient assessed as reduction in cell viability up to 100 uM measured after 96 hrs by Celltiter-glo luminescent assay; type: functional, Neoplasm; details: dose microM <=100
Method in brief: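 Organoids from three HGSOC patients. Tissue digested with 2 mg/mL collagenase for 30 min, embedded in BME matrix and cultured. Treated at 100 µM, with carboplatin as positive control. Viability read by CellTiter-Glo luminescence.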

Monoglyceride lipase = target: T5, Monoglyceride lipase (Homo sapiens, UniProt Q99685); experiment: Inhibition of human recombinant MAGL using 4-nitrophenylacetate as substrate incubated for 30 mins by microplate reader assay
T5 sequence (Q99685 whole entry): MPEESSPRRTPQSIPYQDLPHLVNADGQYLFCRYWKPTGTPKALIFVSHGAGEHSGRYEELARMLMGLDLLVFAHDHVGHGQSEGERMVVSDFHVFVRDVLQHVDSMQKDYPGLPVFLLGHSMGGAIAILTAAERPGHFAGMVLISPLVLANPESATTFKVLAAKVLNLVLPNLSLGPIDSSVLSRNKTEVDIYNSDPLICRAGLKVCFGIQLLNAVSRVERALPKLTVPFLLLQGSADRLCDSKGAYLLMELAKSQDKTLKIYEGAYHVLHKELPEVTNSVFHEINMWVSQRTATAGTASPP
Method in brief: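 Human recombinant MAGL, 11 ng/well, in 10 mM Tris pH 7.2 with 1 mM EDTA and 0.1 mg/mL BSA, at room temperature. 4-NPA 133.3 µM stock added; enzyme added last. Absorbance at 405 nm after 30 min, minus a no-enzyme blank for each concentration. Sigmoidal fit; duplicates of three independent experiments.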

[7] = target: T6, Monoglyceride lipase (Homo sapiens) (UniProt Q99685); experiment: Reversible inhibition of human recombinant MAGL using 4-nitrophenylacetate as substrate preincubated with enzyme for 0 to 60 mins followed by substrate addition by microplate reader assay; details: time 0-60 min
T6 sequence (whole entry): T5 sequence (Q99685 whole entry)
Method in brief: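 MAGL (11 ng/well) preincubated with compound in DMSO for 0, 30 or 60 min. Reaction then started with 4-NPA 500 µM stock, same buffer and read-out as the main assay. IC50 at each time; triplicates of two independent experiments.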

SMILES | inhibition [1] | pIC50 [2] | pIC50 [3] | pIC50 [4] | inhibition [5] [%] | inhibition (INH) [6] [%] | pIC50 (Monoglyceride lipase) | inhibition [7]
O=C(c1ccc(Sc2ccccc2)cc1)C1CCN(C(=O)c2cc(O)c(F)cc2F)CC1 | inactive | < 5.00 | < 5.00 | 4.84 | 27 | 42 | 7.74 | Active
O=C(c1ccc(Cc2ccccc2)cc1)C1CCN(C(=O)c2cc(O)c(F)cc2F)CC1 | inactive | < 5.00 | < 5.00 | 4.92 | 28 | 18 | 7.44 | Active
O=C(c1ccc(Cc2ccccc2)cc1)C1CCN(C(=O)c2cc(O)ccc2F)CC1 | inactive | < 5.00 | < 5.00 | 4.90 | 20 | 42 | 7.31 | Active
O=C(c1ccc(Sc2ccccc2)cc1)C1CCN(C(=O)c2cc(O)ccc2F)CC1 | inactive | < 5.00 | < 5.00 | 5.03 | 26 | 42 | 7.52 | Active
